Assay results reported in ChEMBL document CHEMBL1255281, “Effects on gram-negative and gram-positive bacteria mediated by 5-aminolevulinic Acid and 5-aminolevulinic acid derivatives” (2008).
Activity calls are given as the source filed them. No cut-off for these calls is given here.

Key:
Escherichia coli [1] = test: Antibacterial activity against Escherichia coli K-12 assessed as reduction in microbial viability incubated at 10 mM followed by irradiation at 120 J.cm2 light; assay type: functional, organism-based
How it was run: (§1)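 Log-phase cells (OD600 ~0.30) washed twice in PBS (0.1 N, pH 6.5), pelleted, resuspended in freshly made substrate in the same PBS and kept 4 h at 37°C in the dark with shaking. About 5 × 10⁷ bacteria in 2.5 ml were then exposed to white halogen light for 40 min (120 J·cm⁻²). CFU were counted by plating dilutions on Columbia agar. Survival = CFU/ml after PDI ÷ CFU/ml of initial sample; mean of n = 4 ± SD.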

Escherichia coli [2] = test: Induction of photoactive porphyrins in Escherichia coli K-12 at 10 mM exposed to irradiation at 120 J.cm2 light by HPLC; assay type: functional, organism-based
How it was run: (§2)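 Cells were loaded 4 h at 37°C in the dark with substrate in PBS (pH 6.5), in parallel with the PDI samples. 10 ml of suspension was pelleted and taken up in ethanol/DMSO/acetic acid (80:20:1). Cells were broken by five 5-s sonication pulses at 0°C and centrifuged. The supernatant was run on HPLC with a gradient (acetate buffer/acetonitrile to methanol/acetonitrile) and fluorescence detection (ex 407, em 620 nm). Total porphyrins are given as pmol·10⁻⁶ CFU.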

Escherichia coli [3] = test: Induction of photoactive porphyrins in Escherichia coli K-12 assessed as protoporphyrin level exposed to irradiation at 120 J.cm2 light by HPLC; assay type: functional, organism-based; how it was run: as §2
Escherichia coli [4] = test: Antibacterial activity against Escherichia coli K-12 assessed as microbial survival fraction incubated at 0.1 mM followed by irradiation at 120 J.cm2 light relative to untreated control; assay type: functional; how it was run: as §1
Escherichia coli [5] = test: Induction of photoactive porphyrins in Escherichia coli Ti05 assessed as porphyrin level per 10^-6 CFU microbial load incubated at 1 mM followed by irradiation at 120 J.cm2 light relative to untreated control; assay type: functional; how it was run: as §2
Escherichia coli [6] = test: Induction of photoactive porphyrins in Escherichia coli K-12 exposed to irradiation at 120 J.cm2 light by HPLC; assay type: functional, organism-based; how it was run: as §2
Pseudomonas aeruginosa [7] = test: Antibacterial activity against Pseudomonas aeruginosa assessed as microbial survival fraction incubated at 1 mM followed by irradiation at 120 J.cm2 light relative to untreated control; assay type: functional; how it was run: as §1
Staphylococcus aureus [8] = test: Antibacterial activity against methicillin resistant Staphylococcus aureus assessed as microbial survival fraction incubated at 10 mM followed by irradiation at 120 J.cm2 light relative to untreated control; assay type: functional
How it was run: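 MRSA grown 48 h on Columbia sheep-blood agar, then overnight in tryptone soy broth at 37°C, brought to OD600 ~0.30 and washed twice in PBS pH 6.5. Cells were held with substrate in PBS for 4 h in the dark at 37°C with shaking. About 5 × 10⁷ bacteria were exposed to halogen white light for 40 min (120 J·cm⁻²). CFU were counted on Columbia agar; survival = N_PDI/N₀; mean of n = 4 ± SD.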

Escherichia coli [9] = test: Antibacterial activity against Escherichia coli K-12 assessed as reduction in microbial viability incubated at 40 mM for 4 hrs under dark condition; assay type: functional, organism-based
How it was run: (§3)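 Dark toxicity. Washed log-phase cells (OD600 ~0.30, PBS 0.1 N pH 6.5) were held 4 h at 37°C in the dark with shaking in substrate dissolved in the same PBS and were not illuminated. CFU were counted on Columbia agar. Survival = CFU/ml of nonilluminated sample ÷ CFU/ml of initial sample; mean of n = 4 ± SD.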

Escherichia coli [10] = test: Antibacterial activity against Escherichia coli K-12 assessed as reduction in microbial viability incubated at <40 mM for 4 hrs under dark condition; assay type: functional, organism-based; how it was run: as §3
Pseudomonas aeruginosa [11] = test: Induction of photoactive porphyrins in Pseudomonas aeruginosa assessed as porphyrin level per 10^-6 CFU microbial load incubated at 1 mM followed by irradiation at 120 J.cm2 light relative to untreated control; assay type: functional; how it was run: as §2
Escherichia coli [12] = test: Induction of photoactive porphyrins in Escherichia coli K-12 assessed as porphyrin level per 10^-6 CFU microbial load incubated at 0.1 mM followed by irradiation at 120 J.cm2 light relative to untreated control; assay type: functional; how it was run: as §2
Escherichia coli [13] = test: Antibacterial activity against Escherichia coli K-12 assessed as reduction in microbial viability incubated at 0.1 mM followed by irradiation at 120 J.cm2 light; assay type: functional, organism-based; how it was run: as §1
Escherichia coli [14] = test: Antibacterial activity against Escherichia coli Ti05 assessed as microbial survival fraction incubated at 1 mM followed by irradiation at 120 J.cm2 light relative to untreated control; assay type: functional; how it was run: as §1
Escherichia coli [15] = test: Antibacterial activity against Escherichia coli K-12 assessed as reduction in microbial viability incubated at 40 mM followed by irradiation at 120 J.cm2 light; assay type: functional, organism-based; how it was run: as §1
Escherichia coli [16] = test: Induction of photoactive porphyrins in Escherichia coli K-12 assessed as uroporphyrin level exposed to irradiation at 120 J.cm2 light by HPLC; assay type: functional, organism-based; how it was run: as §2
Staphylococcus aureus [17] = test: Induction of photoactive porphyrins in methicillin resistant Staphylococcus aureus assessed as porphyrin level per 10^-6 CFU microbial load incubated at 10 mM followed by irradiation at 120 J.cm2 light relative to untreated control; assay type: functional
How it was run: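 MRSA was washed in PBS pH 6.5 and held with substrate in PBS for 4 h in the dark at 37°C with shaking; a separate fraction was taken for porphyrin analysis. Pellets were extracted in ethanol/DMSO/acetic acid (80:20:1), sonicated 5 × 5 s at 0°C and centrifuged. Supernatant went to gradient HPLC with fluorescence detection (excitation 407, emission 620 nm). Total porphyrins are expressed as pmol·10⁻⁶ CFU.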

Escherichia coli [18] = test: Induction of photoactive porphyrins in Escherichia coli K-12 assessed as porphyrin 6-CP level exposed to irradiation at 120 J.cm2 light by HPLC; assay type: functional, organism-based; how it was run: as §2
Escherichia coli [19] = test: Antibacterial activity against Escherichia coli K-12 assessed as microbial survival fraction incubated at 10 mM followed by irradiation at 120 J.cm2 light relative to untreated control; assay type: functional; how it was run: as §1
Escherichia coli [20] = test: Induction of photoactive porphyrins in Escherichia coli Ti05 assessed as porphyrin level per 10^-6 CFU microbial load incubated at 10 mM followed by irradiation at 120 J.cm2 light relative to untreated control; assay type: functional; how it was run: as §2
Escherichia coli [21] = test: Induction of photoactive porphyrins in Escherichia coli K-12 assessed as porphyrin level per 10^-6 CFU microbial load incubated at 10 mM followed by irradiation at 120 J.cm2 light relative to untreated control; assay type: functional; how it was run: as §2
Escherichia coli [22] = test: Induction of photoactive porphyrins in Escherichia coli K-12 assessed as porphyrin 7-CP level exposed to irradiation at 120 J.cm2 light by HPLC; assay type: functional, organism-based; how it was run: as §2
Escherichia coli [23] = test: Induction of photoactive porphyrins in Escherichia coli K-12 assessed as porphyrin 5-CP level exposed to irradiation at 120 J.cm2 light by HPLC; assay type: functional, organism-based; how it was run: as §2
Pseudomonas aeruginosa [24] = test: Antibacterial activity against Pseudomonas aeruginosa assessed as microbial survival fraction incubated at 10 mM followed by irradiation at 120 J.cm2 light relative to untreated control; assay type: functional; how it was run: as §1
Escherichia coli [25] = test: Antibacterial activity against Escherichia coli Ti05 assessed as microbial survival fraction incubated at 10 mM followed by irradiation at 120 J.cm2 light relative to untreated control; assay type: functional; how it was run: as §1
Pseudomonas aeruginosa [26] = test: Induction of photoactive porphyrins in Pseudomonas aeruginosa assessed as porphyrin level per 10^-6 CFU microbial load incubated at 10 mM followed by irradiation at 120 J.cm2 light relative to untreated control
Escherichia coli [27] = test: Antibacterial activity against Escherichia coli K-12 assessed as reduction in microbial viability incubated at 30 mM for 4 hrs under dark condition; assay type: functional, organism-based; how it was run: as §3

## CCCCCCCCOC(=O)CCC(=O)CN
Escherichia coli [1]
  growth inhibition (GI): inactive
Escherichia coli [2]
  Activity: inactive

## CCCCCCOC(=O)CCC(=O)CN
Escherichia coli [1]
  growth inhibition (GI): inactive
Escherichia coli [2]
  Activity: inactive

## CCCCCOC(=O)CCC(=O)CN
Escherichia coli [1]
  growth inhibition (GI): inactive
Escherichia coli [2]
  Activity: inactive

## CCCCOC(=O)CCC(=O)CN
Escherichia coli [1]
  growth inhibition (GI): Active
Escherichia coli [2]
  Activity: Active

## NCC(=O)CCC(=O)O [AMINOLEVULINIC ACID]
Escherichia coli [3]
  Activity: Active
Escherichia coli [4]
  Ratio: 0.00048
Escherichia coli [5]
  Activity: 5.4 pmol
Escherichia coli [6]
  Activity: Active
Pseudomonas aeruginosa [7]
  Ratio: 0.0019
Staphylococcus aureus [8]
  Ratio: 5e-06
Escherichia coli [9]
  growth inhibition (GI): Active
Escherichia coli [10]
  growth inhibition (GI): inactive
Pseudomonas aeruginosa [11]
  Activity: 34.5 pmol
Escherichia coli [12]
  Activity: 7.5 pmol
Escherichia coli [13]
  growth inhibition (GI): Active
Escherichia coli [14]
  Ratio: 5e-05
Escherichia coli [15]
  growth inhibition (GI): Active
Escherichia coli [16]
  Activity: Active
Staphylococcus aureus [17]
  Activity: 6.6 pmol

## COC(=O)CCC(=O)CN [METHYL AMINOLEVULINATE]
Escherichia coli [18]
  Activity: Active
Escherichia coli [19]
  Ratio: 8.1e-06
Escherichia coli [1]
  growth inhibition (GI): Active
Escherichia coli [20]
  Activity: 10.2 pmol
Staphylococcus aureus [8]
  Ratio: 0.00078
Escherichia coli [21]
  Activity: 12.5 pmol
Escherichia coli [22]
  Activity: Active
Escherichia coli [23]
  Activity: Active
Pseudomonas aeruginosa [24]
  Ratio: 0.012
Escherichia coli [25]
  Ratio: 2e-05
Pseudomonas aeruginosa [26]
  Activity: 6 pmol
Escherichia coli [27]
  growth inhibition (GI): Active
Escherichia coli [16]
  Activity: Active
Staphylococcus aureus [17]
  Activity: 2.5 pmol
